The target in assay [1] is T1, Muscarinic acetylcholine receptor M2 (Homo sapiens, UniProt P08172).
T1 sequence (P08172 whole entry): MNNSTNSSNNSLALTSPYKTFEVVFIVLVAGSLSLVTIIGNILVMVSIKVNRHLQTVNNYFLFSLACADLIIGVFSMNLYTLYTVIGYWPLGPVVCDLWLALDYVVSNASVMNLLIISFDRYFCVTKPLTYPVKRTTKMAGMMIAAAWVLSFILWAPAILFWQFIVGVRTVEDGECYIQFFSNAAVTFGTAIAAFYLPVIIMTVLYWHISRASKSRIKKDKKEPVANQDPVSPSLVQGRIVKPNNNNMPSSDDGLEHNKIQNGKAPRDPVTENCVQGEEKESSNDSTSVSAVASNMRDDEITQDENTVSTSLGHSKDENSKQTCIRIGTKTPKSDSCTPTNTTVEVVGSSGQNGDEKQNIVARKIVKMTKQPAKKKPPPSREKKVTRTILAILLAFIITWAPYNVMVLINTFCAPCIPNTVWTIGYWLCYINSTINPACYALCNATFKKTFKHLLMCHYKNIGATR
Kind of assay: Activity at human muscarinic acetylcholine receptor subtype 2 expressed in CHO cells co-transfected with chimeric Gqi5 by calcium mobilization assay. The format is functional, cell-based. In a few lines: (§1)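 Muscarinic subtype selectivity by fluorescence calcium mobilization in highly expressing CHO lines with similar receptor levels; Gi/o-coupled M2 and M4 cells co-transfected with chimeric Gqi5 to couple to Ca2+ mobilization. Read-outs are PAM EC50 and ACh max response. Mean ± SEM of at least three independent determinations.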
(In general: A change in cytosolic calcium serves as a functional read-out for many receptors and channels.)

Assay [2] deals with T2, Muscarinic acetylcholine receptor M4 (Rattus norvegicus, UniProt P08485).
T2 sequence (P08485 whole entry): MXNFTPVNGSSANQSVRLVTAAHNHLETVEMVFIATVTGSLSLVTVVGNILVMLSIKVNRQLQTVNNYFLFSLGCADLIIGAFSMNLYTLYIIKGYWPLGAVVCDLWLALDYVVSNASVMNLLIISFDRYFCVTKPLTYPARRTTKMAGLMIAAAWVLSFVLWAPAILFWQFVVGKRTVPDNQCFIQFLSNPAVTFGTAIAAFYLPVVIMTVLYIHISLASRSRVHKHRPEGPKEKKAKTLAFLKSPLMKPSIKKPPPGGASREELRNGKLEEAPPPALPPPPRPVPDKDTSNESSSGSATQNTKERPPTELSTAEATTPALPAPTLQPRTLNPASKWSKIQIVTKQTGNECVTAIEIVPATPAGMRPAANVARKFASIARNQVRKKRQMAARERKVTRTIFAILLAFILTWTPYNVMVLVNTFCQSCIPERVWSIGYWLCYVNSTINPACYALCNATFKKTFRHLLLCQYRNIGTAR
Kind of assay: Activity at rat muscarinic acetylcholine receptor subtype 4 expressed in CHO cells co-transfected with chimeric Gqi5 by calcium mobilization assay. The format is functional, cell-based. In a few lines: as §1

The structures appear in SMILES notation.

Take `CCN(Cc1ccccc1C(F)(F)F)C(=O)C1CCN(S(=O)(=O)c2ccc3[nH]ncc3c2)CC1`: the EC50 in assay [1] and in assay [2] was > 30 µM each time.

One may read the EC50 as the concentration needed to bring the measured effect to its halfway point.

Values taken from ChEMBL document CHEMBL3352313 (J Med Chem, 2014).
